Laboratory results taken from PMC2939154 (Nature, 2010).
“Also recorded” adds a separate entry of the source. Ends that are not written are not given here.

How the values were obtained:
[1] = system: N-terminally methylated proteins; details: mouse spleen and cardiac lysates, anti-me3-SPK immunoprecipitation
[2] = molecular target: N-terminal RCC1 methyltransferase (NRMT) (not stated (human or mouse cDNA cloned)) (UniProt Q9BV86); assay: ITC
[3] = molecular target: T1, NRMT (Homo sapiens, UniProt Q9BV86); assay: isothermal titration calorimetry; format: binding; details: ITC, 25OC, methyltransferase buffer pH 8.0
T1 sequence (Q9BV86 1-223): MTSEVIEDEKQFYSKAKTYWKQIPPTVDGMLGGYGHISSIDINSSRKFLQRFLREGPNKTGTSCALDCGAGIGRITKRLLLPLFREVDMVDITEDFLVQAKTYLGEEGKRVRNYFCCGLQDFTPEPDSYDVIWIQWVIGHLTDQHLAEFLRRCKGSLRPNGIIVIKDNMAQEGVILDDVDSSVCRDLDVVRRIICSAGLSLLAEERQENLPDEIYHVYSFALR
How it was run: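 Isothermal titration calorimetry of NRMT binding to peptide ligands: the wild-type RCC1 N-terminal peptide and a mutant peptide with Gln in place of Lys4. This tests whether Lys4 is needed for substrate binding. The readout is binding affinity.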

[4] = molecular target: T1, NRMT; assay: in vitro methylation assay of protein substrates by NRMT, immunoblot; format: biochemical; details: 50mM Tris, 50mM K Acetate, pH 8.0, 100 µM SAM, 1 h at 30°C
[5] = system: RCC1 methylation in 293LT cells; assay: NRMT lentiviral knockdown and rescue in 293LT cells, immunoblot; format: cell-based; details: murine NRMT, not targeted by human shRNA
[6] = system: SPK-RCC1; format: biochemical, human; details: in vitro methylation of SPK-RCC1

myosin light chain 3: mouse protein identified in anti-me3-SPK immunoprecipitates
N-terminal methylation identified by MS [1]: N-terminally methylated

wild-type 12-residue RCC1 N-terminal peptide
Kd [2]: 70 µM | dH [2]: -41 kJ/mol

H-SPKRIAKRRSPP
ΔH (exothermic binding) [3]: -41 kJ/mol

B1: RB: tumor suppressor protein RB; endogenous, or N-terminus fused to GFP (Fig. 3g) (protein, UniProt P06400 2-928, looked up)
Retinoblastoma-associated …: PPKTPRKTAATAAAAAAEPPAPPPPPPPEEDPEQDSGPEDLPLVRLEFEETEEPDFTALCQKLKIPDHVRERAWLTWEKVSSVDGVLGGYIQKKKELWGICIFIAAVDLDEMSFTFTELQKNIEISVHKFFNLLKEIDTSTKVDNAMSRLLKKYDVLFALFSKLERTCELIYLTQPSSSISTEINSALVLKVSWITFLLAKGEVLQMEDDLVISFQLMLCVLDYFIKLSPPMLLKEPYKTAVIPINGSPRTPRRGQNRSARIAKQLENDTRIIEVLCKEHECNIDEVKNVYFKNFIPFMNSLGLVTSNGLPEVENLSKRYEEIYLKNKDLDARLFLDHDKTLQTDSIDSFETQRTPRKSNLDEEVNVIPPHTPVRTVMNTIQQLMMILNSASDQPSENLISYFNNCTVNPKESILKRVKDIGYIFKEKFAKAVGQGCVEIGSQRYKLGVRLYYRVMESMLKSEEERLSIQNFSKLLNDNIFHMSLLACALEVVMATYSRSTSQNLDSGTDLSFPWILNVLNLKAFDFYKVIESFIKAEGNLTREMIKHLERCEHRIMESLAWLSDSPLFDLIKQSKDREGPTDHLESACPLNLPLQNNHTAADMYLSPVRSPKKKGSTTRVNSTANAETQATSAFQTQKPLKSTSLSLFYKKVYRLAYLRLNTLCERLLSEHPELEHIIWTLFQHTLQNEYELMRDRHLDQIMMCSMYGICKVKNIDLKFKIIVTAYKDLPHAVQETFKRVLIKEEEYDSIIVFYNSVFMQRLKTNILQYASTRPPTLSPIPHIPRSPYKFPSSPLRIPGGNIYISPLKSPYKISEGLPTPTKMTPRSRILVSIGESFGTSEKFQKINQMVCNSDRVLKRSAEGSNPPKPLKKLRFDIEGSDEADGSKHLPGESKFQQKLAEMTSTRTRMQKQKMNDSMDTSNKEEK
in vitro methylation (enzyme FLAG-NRMT or His6-NRMT; substrate protein) [4]: can methylate in vitro; also recorded: able to methylate

B2: RCC1: regulator of chromosome condensation 1, Ran guanine nucleotide-exchange factor (protein, UniProt P18754 2-421, looked up)
Regulator of chromosome …: SPKRIAKRRSPPADAIPKSKKVKVSHRSHSTEPGLVLTLGQGDVGQLGLGENVMERKKPALVSIPEDVVQAEAGGMHTVCLSKSGQVYSFGCNDEGALGRDTSVEGSEMVPGKVELQEKVVQVSAGDSHTAALTDDGRVFLWGSFRDNNGVIGLLEPMKKSMVPVQVQLDVPVVKVASGNDHLVMLTADGDLYTLGCGEQGQLGRVPELFANRGGRQGLERLLVPKCVMLKSRGSRGHVRFQDAFCGAYFTFAISHEGHVYGFGLSNYHQLGTPGTESCFIPQNLTSFKNSTKSWVGFSGGQHHTVCMDSEGKAYSLGRAEYGRLGLGEGAEEKSIPTLISRLPAVSSVACGASVGYAVTKDGRVFAWGMGTNYQLGTGQDEDAWSPVEMMGKQLENRVVLSVSSGGQHTVLLVKDKEQS
N-terminal methylation identified by MS [1]: N-terminally methylated

B3: kelch-like protein 31: mouse protein identified in anti-me3-SPK immunoprecipitates (protein, UniProt Q8BWA5 2-634, looked up)
Kelch-like protein 31: APKKKTIKKNKAEINEMTIIVEDSPLSKLNALNGLLEGSNSLSCVSSELTDTSYGPNLLEGLSKMRQESFLCDLVIGTKTKSFDVHKSVMASCSEYFYNILKNDPSTKRVDLNDIAPLGLATVIAYAYTGKLTLSLYTIGSIISAAVYLQIHTLVKMCSDFLIREISVENCMYVVNIAETYSLKNAKATAQKFIRDNFIEFAESEQFMKLTFEQINELLVDDDLQLPSELVAFQIAMKWLEFDQKRVKHAADLLSNIRFGTISAQDLVNYVQTVPRMMQDADCHKLLVDAMNYHLLPYHQNTLQSRRTRIRGGCRVLITVGGRPGLTEKSLSRDILYRDPENGWSKLTEMPAKSFNQCVAVMDGFLYVAGGEDQNDARNQAKHAVSNFCRYDPRFNTWIHLGSMNQKRTHFSLSVFNGLLYAVGGRNSEGSLASLECYVPSTNQWQPKAPLEVARCCHASAVADGRVIVTGGYIGSAYSRSVCAYDPALDAWQELPQLSTPRGWHCAVALGDRLYVMGGSQLGPRGERVDVLTVESFSPAARQWSFVAPLPVGVSTAGVSALHGRAYLLGGWNEGDKKYKKCIQCFNPELNEWTEDDELPEATVGVSCCTLAMPNSVSRESRASSVSSVPVSI
N-terminal methylation identified by MS [1]: N-terminally methylated

B4: myosin light chain 2: mouse protein identified in anti-me3-SPK immunoprecipitates (protein, UniProt P51667 2-166, looked up)
Myosin regulatory light chain …: APKKAKKRIEGGSSNVFSMFEQTQIQEFKEAFTIMDQNRDGFIDKNDLRDTFAALGRVNVKNEEIDEMIKEAPGPINFTVFLTMFGEKLKGADPEETILNAFKVFDPEGKGSLKADYVREMLTTQAERFSKEEIDQMFAAFPPDVTGNLDYKNLVHIITHGEEKD
N-terminal methylation identified by MS [1]: N-terminally methylated

B5: FLAG-NRMT: N-terminally FLAG-tagged NRMT (protein, UniProt Q9BV86 1-223, looked up)
N-terminal Xaa-Pro-Lys …: MTSEVIEDEKQFYSKAKTYWKQIPPTVDGMLGGYGHISSIDINSSRKFLQRFLREGPNKTGTSCALDCGAGIGRITKRLLLPLFREVDMVDITEDFLVQAKTYLGEEGKRVRNYFCCGLQDFTPEPDSYDVIWIQWVIGHLTDQHLAEFLRRCKGSLRPNGIIVIKDNMAQEGVILDDVDSSVCRDLDVVRRIICSAGLSLLAEERQENLPDEIYHVYSFALR
modifications: N-terminal FLAG tag
in vitro methylation (enzyme FLAG-NRMT or His6-NRMT; substrate protein) [4]: methylates RCC1-His6

B6: RCC1-His6: recombinant RCC1 with C-terminal His6 tag (protein)
chain: MSPKRIAKRRSPPADAIPKSKKVKVSHRSHSTEPGLVLTLGQGDVGQLGLGENVMERKKPALVSIPEDVVQAEAGGMHTVCLSKSGQVYSFGCNDEGALGRDTSVEGSEMVPGKVELQEKVVQVSAGDSHTAALTDDGRVFLWGSFRDNNGVIGLLEPMKKSMVPVQVQLDVPVVKVASGNDHLVMLTADGDLYTLGCGEQGQLGRVPELFANRGGRQGLERLLVPKCVMLKSRGSRGHVRFQDAFCGAYFTFAISHEGHVYGFGLSNYHQLGTPGTESCFIPQNLTSFKNSTKSWVGFSGGQHHTVCMDSEGKAYSLGRAEYGRLGLGEGAEEKSIPTLISRLPAVSSVACGASVGYAVTKDGRVFAWGMGTNYQLGTGQDEDAWSPVEMMGKQLENRVVLSVSSGGQHTVLLVKDKEQS
modifications: left off: His6, C-terminal, state not stated
in vitro methylation (enzyme FLAG-NRMT or His6-NRMT; substrate protein) [4]: di-and trimethylates

B7: PPK-RCC1-His6: RCC1 possessing a Pro2 residue, His6 tagged (protein, UniProt P18754 2-421, looked up, variant S2P)
Regulator of chromosome …: PPKRIAKRRSPPADAIPKSKKVKVSHRSHSTEPGLVLTLGQGDVGQLGLGENVMERKKPALVSIPEDVVQAEAGGMHTVCLSKSGQVYSFGCNDEGALGRDTSVEGSEMVPGKVELQEKVVQVSAGDSHTAALTDDGRVFLWGSFRDNNGVIGLLEPMKKSMVPVQVQLDVPVVKVASGNDHLVMLTADGDLYTLGCGEQGQLGRVPELFANRGGRQGLERLLVPKCVMLKSRGSRGHVRFQDAFCGAYFTFAISHEGHVYGFGLSNYHQLGTPGTESCFIPQNLTSFKNSTKSWVGFSGGQHHTVCMDSEGKAYSLGRAEYGRLGLGEGAEEKSIPTLISRLPAVSSVACGASVGYAVTKDGRVFAWGMGTNYQLGTGQDEDAWSPVEMMGKQLENRVVLSVSSGGQHTVLLVKDKEQS
modifications: His6 tag
in vitro methylation (enzyme FLAG-NRMT or His6-NRMT; substrate protein) [4]: dimethylates

B8: murine NRMT-FLAG: murine NRMT-FLAG, not targeted by the human shRNA (protein, UniProt Q8R2U4 1-223, looked up)
N-terminal Xaa-Pro-Lys …: MTSEVIEDEKQFYSKAKTYWKQIPPTVDGMLGGYGHISNIDLNSSRKFLQRFLREGPNKTGTSCALDCGAGIGRITKRLLLPLFRVVDMVDVTEDFLAKAKTYLGEEGKRVRNYFCCGLQDFSPEPGSYDVIWIQWVIGHLTDQHLAEFLRRCKRGLRPNGIIVIKDNMAQEGVILDDVDSSVCRDLEVVRRIIRTAGLSLLAEERQENLPDEIYHVYSFALR
modifications: FLAG tag
RCC1 methylation levels, rescue in NRMT knockdown cells [5]: rescues RCC1 methylation levels; also recorded: RCC1 methylation was rescued

B9: NRMT(Lys169): NRMT mutant at Asn169 (protein)
chain: TSEVIEDEKQFYSKAKTYWKQIPPTVDGMLGGYGHISSIDINSSRKFLQRFLREGPNKTGTSCALDCGAGIGRITKRLLLPLFREVDMVDITEDFLVQAKTYLGEEGKRVRNYFCCGLQDFTPEPDSYDVIWIQWVIGHLTDQHLAEFLRRCKGSLRPNGIIVIKDKMAQEGVILDDVDSSVCRDLDVVRRIICSAGLSLLAEERQENLPDEIYHVYSFALR
methylation activity of NRMT mutant [6]: no activity
